In brackets after ≈: the same amount, converted by molar mass.
Tests used:
Assay type in all cases: functional
[1] = system: Candida albicans; assay: Antifungal activity against Candida albicans ATCC 10231 after 48 hrs by CLSI broth microdilution method; conditions: ATCC 10231, 48 h
Outline: (§1)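 Yeast CLSI broth microdilution (M27-A3). Compounds dissolved in DMSO at 100× the top test concentration, then diluted as serial two-fold dilutions in RPMI 1640 to final 0.125–64. Inoculum was 1.0–1.5 × 10^3 cells mL−1, incubated at 35 °C and read for growth at 48 h. MIC is the lowest concentration giving ≥50% growth inhibition versus growth control. Reported as the median of five replicates and as the geometric mean.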

[2] = system: Cryptococcus neoformans; assay: Antifungal activity against Cryptococcus neoformans PMC 2136 after 72 hrs by CLSI broth microdilution method; conditions: PMC 2136, 72 h
Outline: (§2)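 Cryptococcus neoformans tested by CLSI broth microdilution in RPMI 1640, with serial two-fold dilutions from DMSO stocks at 100× the top concentration, final 0.125–64. Inoculum was 1.0–1.5 × 10^3 cells mL−1 at 35 °C, with growth read at 72 h. MIC is the lowest concentration with ≥50% growth inhibition versus control. Median of five replicates, plus geometric mean.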

[3] = system: Cryptococcus neoformans; assay: Antifungal activity against Cryptococcus neoformans PMC 2107 after 72 hrs by CLSI broth microdilution method; conditions: PMC 2107, 72 h; outline: as §2
[4] = system: Pichia kudriavzevii; assay: Antifungal activity against Candida krusei PMC 0613 after 48 hrs by CLSI broth microdilution method; conditions: PMC 0613, 48 h; outline: as §1
[5] = system: Nannizzia gypsea; assay: Antifungal activity against Microsporum gypseum DSM 3824 after 72 hrs by CLSI broth microdilution method; conditions: DSM 3824, 72 h
Outline: (§3)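 Dermatophytes tested by CLSI broth microdilution for filamentous fungi (M38-A2). Serial two-fold dilutions of DMSO-dissolved compound in RPMI 1640, final 0.125–64. Inoculum was 0.4–5 × 10^4 CFU mL−1, incubated at 35 °C and read at 72 h. MIC80 is the lowest concentration giving ≥80% growth inhibition versus growth control. Median of five replicates, plus geometric mean.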

[6] = system: Candida albicans; assay: Antifungal activity against Candida albicans PMC 1040R after 48 hrs by CLSI broth microdilution method; outline: as §1
[7] = system: Trichophyton mentagrophytes; assay: Antifungal activity against Trichophyton mentagrophytes PMC 6552 after 72 hrs by CLSI broth microdilution method; conditions: PMC 6552, 72 h; outline: as §3
[8] = system: Cryptococcus neoformans; assay: Antifungal activity against Cryptococcus neoformans PMC 2103 after 72 hrs by CLSI broth microdilution method; conditions: PMC 2103, 72 h; outline: as §2
[9] = system: Nakaseomyces glabratus; assay: Ratio of fluconazole MIC to compound MIC for Candida glabrata PMC 0851R after 48 hrs by CLSI broth microdilution method
[10] = system: Cryptococcus neoformans; assay: Antifungal activity against Cryptococcus neoformans PMC 2111 after 72 hrs by CLSI broth microdilution method; conditions: PMC 2111, 72 h; outline: as §2
[11] = system: Nakaseomyces glabratus; assay: Antifungal activity against Candida glabrata PMC 0807 after 48 hrs by CLSI broth microdilution method; conditions: PMC 0807, 48 h; outline: as §1
[12] = system: Pichia kudriavzevii; assay: Antifungal activity against Candida krusei DSM 6128 after 48 hrs by CLSI broth microdilution method; conditions: DSM 6128, 48 h; outline: as §1
[13] = system: Nakaseomyces glabratus; assay: Antifungal activity against Candida glabrata PMC 0851R after 48 hrs by CLSI broth microdilution method; outline: as §1
[14] = system: Candida albicans; assay: Antifungal activity against Candida albicans PMC 1042R after 48 hrs by CLSI broth microdilution method; outline: as §1
[15] = system: Cryptococcus neoformans; assay: Antifungal activity against Cryptococcus neoformans PMC 2123 after 72 hrs by CLSI broth microdilution method; conditions: PMC 2123, 72 h; outline: as §2
[16] = system: Candida albicans; assay: Antifungal activity against Candida albicans ATCC 90028 after 48 hrs by CLSI broth microdilution method; conditions: ATCC 90028, 48 h; outline: as §1
[17] = system: Nakaseomyces glabratus; assay: Ratio of fluconazole MIC to compound MIC for Candida glabrata PMC 0853R after 48 hrs by CLSI broth microdilution method
[18] = system: Nakaseomyces glabratus; assay: Antifungal activity against Candida glabrata PMC 0850R after 48 hrs by CLSI broth microdilution method; outline: as §1
[19] = system: Trichophyton mentagrophytes; assay: Antifungal activity against Trichophyton mentagrophytes DSM 4870 after 72 hrs by CLSI broth microdilution method; conditions: DSM 4870, 72 h; outline: as §3
[20] = system: Candida tropicalis; assay: Antifungal activity against Candida tropicalis DSM 11953 after 48 hrs by CLSI broth microdilution method; conditions: DSM 11953, 48 h; outline: as §1
[21] = system: Cryptococcus neoformans; assay: Antifungal activity against Cryptococcus neoformans PMC 2115 after 72 hrs by CLSI broth microdilution method; conditions: PMC 2115, 72 h; outline: as §2
[22] = system: Nakaseomyces glabratus; assay: Ratio of fluconazole MIC to compound MIC for Candida glabrata PMC 0852R after 48 hrs by CLSI broth microdilution method
[23] = system: Candida parapsilosis; assay: Antifungal activity against Candida parapsilosis ATCC 22019 after 48 hrs by CLSI broth microdilution method; conditions: Lodderomyces parapsilosis, ATCC 22019, 48 h; outline: as §1
[24] = system: Trichophyton mentagrophytes; assay: Antifungal activity against Trichophyton mentagrophytes PMC 6503 after 72 hrs by CLSI broth microdilution method; conditions: PMC 6503, 72 h; outline: as §3
[25] = system: Nakaseomyces glabratus; assay: Antifungal activity against Candida glabrata PMC 0853R after 48 hrs by CLSI broth microdilution method; outline: as §1
[26] = system: Trichophyton mentagrophytes; assay: Antifungal activity against Trichophyton mentagrophytes PMC 6515 after 72 hrs by CLSI broth microdilution method; conditions: PMC 6515, 72 h; outline: as §3
[27] = system: Nakaseomyces glabratus; assay: Ratio of fluconazole MIC to compound MIC for Candida glabrata PMC 0850R after 48 hrs by CLSI broth microdilution method
[28] = system: Candida parapsilosis; assay: Antifungal activity against Candida parapsilosis DSM 11224 after 48 hrs by CLSI broth microdilution method; conditions: Lodderomyces parapsilosis, DSM 11224, 48 h; outline: as §1
[29] = system: Candida tropicalis; assay: Antifungal activity against Candida tropicalis PMC 0910 after 48 hrs by CLSI broth microdilution method; conditions: PMC 0910, 48 h; outline: as §1
[30] = system: Nakaseomyces glabratus; assay: Antifungal activity against Candida glabrata PMC 0852R after 48 hrs by CLSI broth microdilution method; outline: as §1
[31] = system: Candida albicans; assay: Antifungal activity against Candida albicans ATCC 10261 after 48 hrs by CLSI broth microdilution method; conditions: ATCC 10261, 48 h; outline: as §1
[32] = system: Candida albicans; assay: Antifungal activity against Candida albicans ATCC 76615 after 48 hrs by CLSI broth microdilution method; conditions: ATCC 76615, 48 h; outline: as §1
[33] = system: Trichophyton mentagrophytes; assay: Antifungal activity against Trichophyton mentagrophytes PMC 6509 after 72 hrs by CLSI broth microdilution method; conditions: PMC 6509, 72 h; outline: as §3
[34] = system: Nannizzia gypsea; assay: Antifungal activity against Microsporum gypseum PMC 7331 after 72 hrs by CLSI broth microdilution method; conditions: PMC 7331, 72 h; outline: as §3
[35] = system: Nannizzia gypsea; assay: Antifungal activity against Microsporum gypseum PMC 7303 after 72 hrs by CLSI broth microdilution method; conditions: PMC 7303, 72 h; outline: as §3
[36] = system: Trichophyton mentagrophytes; assay: Antifungal activity against Trichophyton mentagrophytes PMC 6531 after 72 hrs by CLSI broth microdilution method; conditions: PMC 6531, 72 h; outline: as §3
[37] = system: Candida albicans; assay: Antifungal activity against Candida albicans PMC 1041R after 48 hrs by CLSI broth microdilution method; outline: as §1
[38] = system: Candida albicans; assay: Ratio of fluconazole MIC to compound MIC for Candida albicans PMC 1040R after 48 hrs by CLSI broth microdilution method
[39] = system: Nakaseomyces glabratus; assay: Antifungal activity against Candida glabrata PMC 0805 after 48 hrs by CLSI broth microdilution method; conditions: PMC 0805, 48 h; outline: as §1
[40] = system: Candida albicans; assay: Antifungal activity against Candida albicans PMC 1011 after 48 hrs by CLSI broth microdilution method; conditions: PMC 1011, 48 h; outline: as §1
[41] = system: Candida albicans; assay: Ratio of fluconazole MIC to compound MIC for Candida albicans PMC 1042R after 48 hrs by CLSI broth microdilution method
[42] = system: Candida albicans; assay: Antifungal activity against Candida albicans ATCC 20891 after 48 hrs by CLSI broth microdilution method; conditions: ATCC 20891, 48 h; outline: as §1
[43] = system: Candida albicans; assay: Ratio of fluconazole MIC to compound MIC for Candida albicans PMC 1041R after 48 hrs by CLSI broth microdilution method
[44] = system: Cryptococcus neoformans; assay: Antifungal activity against Cryptococcus neoformans DSM 11959 after 72 hrs by CLSI broth microdilution method; conditions: DSM 11959, 72 h; outline: as §2
[45] = system: Candida albicans; assay: Antifungal activity against Candida albicans ATCC 24433 after 48 hrs by CLSI broth microdilution method; conditions: ATCC 24433, 48 h; outline: as §1
[46] = system: Cryptococcus neoformans; assay: Antifungal activity against Cryptococcus neoformans PMC 2102 after 72 hrs by CLSI broth microdilution method; conditions: PMC 2102, 72 h; outline: as §2
[47] = system: Candida albicans; assay: Antifungal activity against Candida albicans ATCC 3153 after 48 hrs by CLSI broth microdilution method; conditions: ATCC 3153, 48 h; outline: as §1

Molecule `O=C(Nc1ccc(N2CCN(c3ccc(Cl)cc3)CC2)cc1)O[C@@H](Cn1ccnc1)c1ccc(F)cc1` has an MIC50 [1] of 0.25 µg/mL (≈ 0.481 µM), an MIC50 [2] of 0.0625 µg/mL (≈ 0.12 µM) and an MIC50 [3] of 0.25 µg/mL (≈ 0.481 µM). It also gave an MIC50 [4] of 0.0625 µg/mL (≈ 0.12 µM), an MIC80 [5] of 2 µg/mL (≈ 3.85 µM) and an MIC50 [6] of 64 µg/mL (≈ 123 µM). The MIC80 [7] was 2 µg/mL (≈ 3.85 µM), the MIC50 [8] was 0.06 µg/mL (≈ 0.115 µM) and the Ratio [9] was 15. It also gave an MIC50 [10] of 0.5 µg/mL (≈ 0.962 µM), an MIC50 [11] of 0.25 µg/mL (≈ 0.481 µM) and an MIC50 [12] of 0.5 µg/mL (≈ 0.962 µM). It also gave an MIC50 [13] of 64 µg/mL (≈ 123 µM), an MIC50 [14] of 1 µg/mL (≈ 1.92 µM) and an MIC50 [15] of 0.25 µg/mL (≈ 0.481 µM). It also gave an MIC50 [16] of 0.125 µg/mL (≈ 0.24 µM), a Ratio [17] of 15 and an MIC50 [18] of 0.25 µg/mL (≈ 0.481 µM). The MIC80 [19] was 4 µg/mL (≈ 7.69 µM), the MIC50 [20] was 0.25 µg/mL (≈ 0.481 µM) and the MIC50 [21] was 0.25 µg/mL (≈ 0.481 µM). It also gave a Ratio [22] of 15, an MIC50 [23] of 0.125 µg/mL (≈ 0.24 µM) and an MIC80 [24] of 4 µg/mL (≈ 7.69 µM). For the same molecule, the MIC50 [25] was 2 µg/mL (≈ 3.85 µM), the MIC80 [26] was 4 µg/mL (≈ 7.69 µM) and the Ratio [27] was 15. It also gave an MIC50 [28] of 0.0625 µg/mL (≈ 0.12 µM), an MIC50 [29] of 2 µg/mL (≈ 3.85 µM) and an MIC50 [30] of 2 µg/mL (≈ 3.85 µM). The MIC50 [31] was 0.125 µg/mL (≈ 0.24 µM), the MIC50 [32] was 0.5 µg/mL (≈ 0.962 µM) and the MIC80 [33] was 4 µg/mL (≈ 7.69 µM). For the same molecule, the MIC80 [34] was 4 µg/mL (≈ 7.69 µM), the MIC80 [35] was 2 µg/mL (≈ 3.85 µM) and the MIC80 [36] was 4 µg/mL (≈ 7.69 µM). The MIC50 [37] was 0.5 µg/mL (≈ 0.962 µM), the Ratio [38] was 15 and the MIC50 [39] was 0.0625 µg/mL (≈ 0.12 µM). For the same molecule, the MIC50 [40] was 0.0625 µg/mL (≈ 0.12 µM), the Ratio [41] was 15 and the MIC50 [42] was 0.0625 µg/mL (≈ 0.12 µM). It also gave a Ratio [43] of 15, an MIC50 [44] of 0.125 µg/mL (≈ 0.24 µM) and an MIC50 [45] of 0.5 µg/mL (≈ 0.962 µM). The MIC50 [46] was 0.25 µg/mL (≈ 0.481 µM) and the MIC50 [47] was 0.5 µg/mL (≈ 0.962 µM).
